Test results taken from ChEMBL document CHEMBL4513216, “Probing the Open Global Health Chemical Diversity Library for Multistage-Active Starting Points for Next-Generation Antimalarials” (ACS Infect Dis, 2020).

Assay: Toxicity liver stage against HepG2, at 10uM
Assay type: cell-based
Design: test concentration 10 uM, cell line HepG2-A16-CD81EGFP
Conditions: human, HepG2-A16-CD81EGFP cells; read-out: INHIBITION
Procedure, shortened: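 Uninfected HepG2-A16-CD81EGFP cells, 3 × 10^3 per well, 1536-well, plated on prespotted compound at 10 μM final, parasite-free screening media added to match infected plates; puromycin 10 μM positive, DMSO 0.5% negative; run in parallel with 48 h PbLuc assay at 37 °C, 5% CO2; viability by CellTiter-Glo luminescence, normalized to controls.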

| SMILES | cytotoxicity at 10 µM |
| --- | --- |
| N#Cc1cnn(C(=O)COc2ccccc2F)c1N | 2.92% |
| CC1CCN(C(=O)CCN2Cc3ccccc3C[C@H]2C(N)=O)C1 (stereo partly specified) | -3.11% |
| COC(=O)C1CN(Cc2ccn(-c3ccc(F)cc3)n2)CCO1 (stereo unspecified) | -8.51% |
| Cc1noc(CCCC(=O)N2CCNC(=O)C2)n1 | -4.62% |
| COC(=O)c1ccc(NC2CCN(CC(F)(F)F)C2=O)cc1C (stereo unspecified) | 2.79% |
| CCc1nc(CN2CCCN(C(=O)c3ccccc3)CC2)cs1 | 7.41% |
| Cc1nn(-c2ccccc2)c(C)c1CNC(=O)NC1CC1 | 7.59% |
| Cc1nc2n(n1)CC(NCc1c(Cl)ccc3cccnc13)CC2 (stereo unspecified) | 0.0383% |
| Cc1noc(CCNC(=O)NCC(=O)NCc2ccccc2)n1 | 5.24% |
| Cc1nnc(NCC(c2ccco2)N(C)C)c(C#N)c1C (stereo unspecified) | -3.01% |
| Cc1nn(CN(CC(C)C)C2CC2)c(=O)c2noc(C)c12 | -3.39% |
| CCN(C(=O)c1cnc(-c2ccc3c(c2)OCO3)s1)C1CC1 | -0.839% |
| O=C(Nc1ccnc2ccnn12)c1ccc(NC2CC2)nc1 | 5.14% |
| Cc1cccc(C(=O)Nc2ccc(OC3CCOCC3)c(C)c2)n1 | -8.99% |
| Cc1nc(CNc2ncc(Br)cn2)n[nH]1 | -3.47% |
| O=C(Nc1ccc2c(c1)OC1(CCCC1)O2)c1ccc(=O)[nH]n1 | 0.887% |

| SMILES | cytotoxicity at 10 µM |
| --- | --- |
| CCN1CCN(CC(O)c2cc(Cl)ccc2Cl)CC1 (stereo unspecified) | 0.388% |
| Cc1cc(CS(=O)(=O)NC2CCCc3ccccc32)on1 (stereo unspecified) | -1.57% |
| Cc1cc(C(=O)N2CCCC(Cn3cc(C4CC4)nn3)C2)nc(C)n1 (stereo unspecified) | -0.916% |
| CC[C@@H](NC(C)=O)C(=O)NCc1cccnc1Oc1ccccc1OC | -3.06% |
| COc1ccccc1OCc1cc(C(=O)N2CCOCC2CO)n[nH]1 (stereo unspecified) | -3.94% |
| COC1CCCOC12CCN(C(=O)NCCc1cccs1)CC2 (stereo unspecified) | 1.03% |
| CCc1ccc(-c2cn3c(C(=O)N[C@H](C(N)=O)[C@@H](C)O)csc3n2)cc1 | 7.69% |
| CCNc1ccnc(-c2ccnc3c2ccn3C)n1 | 11.2% |
| FC(F)(F)CCc1ncnn1-c1ccc2c(c1)OCO2 | -3.55% |
| COc1cc2c(cc1C(=O)N1CC(c3ccncc3)C1)CCC2 | 0.545% |
| Cc1cc(C)nc(CNC(=O)C(c2cccnc2)N2CCOCC2)n1 (stereo unspecified) | -1.43% |
| Cc1ccc2cc(C(=O)N3CCCC3Cn3cccn3)[nH]c2c1 (stereo unspecified) | -7.39% |
| O=C(OCC1CCCN1)c1cccc(NC(=O)c2ccco2)c1 (stereo unspecified) | -6.66% |
| CN1[C@@H]2CC[C@H]1CN(C(=O)c1nnc3n1CCCC3)CC2 | -10.6% |
| Cc1c(C)c2c(c(C)c1O)CC[C@](C)(C(=O)O)O2 [(R)-TROLOX] | -1.69% |
